Measurements published in ChEMBL document CHEMBL1649468, “AAC(6')-Iaf, a novel aminoglycoside 6'-N-acetyltransferase from multidrug-resistant Pseudomonas aeruginosa clinical isolates” (2009).
Converted amounts (≈) assume the structure as drawn.

Experiments:
Escherichia coli [1] = assay: Antimicrobial activity against Escherichia coli JM109 transformant harboring pSTV28 plasmid expressing aac(6')-Iaf (TTG-ATG) mutant gene by microdilution method; assay type: functional
Procedure, shortened: (§1)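 Broth microdilution MICs followed CLSI protocols. The test strains were E. coli JM109 carrying the vector pSTV28 alone or pSTV28 bearing aac(6′)-Iaf (wild type or TTG→ATG start codon). Each strain was tested in Mueller-Hinton broth containing chloramphenicol (30 μg/ml) plus serial dilutions of individual aminoglycosides. MICs are reported in μg/ml.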

Pseudomonas aeruginosa [2] = assay: Antimicrobial activity against rifampin-resistant Pseudomonas aeruginosa ATCC 27853 by microdilution method; assay type: functional
Pseudomonas aeruginosa [3] = assay: Antimicrobial activity against multidrug resistant Pseudomonas aeruginosa by microdilution method; assay type: functional
Escherichia coli [4] = assay: Antimicrobial activity against Escherichia coli JM109 transformant harboring pSTV28 plasmid expressing aac(6')-Iaf wild type gene by microdilution method; assay type: functional; procedure, shortened: as §1
Escherichia coli [5] = assay: Antimicrobial activity against Escherichia coli JM109 transformant harboring pSTV28 plasmid by microdilution method
Pseudomonas aeruginosa [6] = assay: Antimicrobial activity against multidrug resistant Pseudomonas aeruginosa isolate IMCJ2S1 by microdilution method; assay type: functional
Pseudomonas aeruginosa [7] = assay: Antimicrobial activity against Pseudomonas aeruginosa isolate IMCJ798 by microdilution method; assay type: functional
Procedure, shortened: (§2)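 Broth microdilution MIC following CLSI-recommended protocols, tested on multidrug-resistant clinical P. aeruginosa isolates against a panel of individual aminoglycosides. MIC reported in μg/ml.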

Pseudomonas aeruginosa [8] = assay: Antimicrobial activity against Pseudomonas aeruginosa isolate IMCJ799 by microdilution method; assay type: functional; procedure, shortened: as §2
Pseudomonas aeruginosa [9] = assay: Antimicrobial activity against Pseudomonas aeruginosa isolate IMCJ799 by microdilution method in presence of beta-lactamase inhibitor Tazobactam; assay type: functional
Pseudomonas aeruginosa [10] = assay: Antimicrobial activity against rifampin-resistant Pseudomonas aeruginosa ATCC 27853 by microdilution method in presence of beta-lactamase inhibitor Tazobactam; assay type: functional
Pseudomonas aeruginosa [11] = assay: Antimicrobial activity against Pseudomonas aeruginosa isolate IMCJ798 by microdilution method in presence of beta-lactamase inhibitor Tazobactam; assay type: functional
Pseudomonas aeruginosa [12] = assay: Antimicrobial activity against multidrug resistant Pseudomonas aeruginosa isolate IMCJ2S1 by microdilution method in presence of beta-lactamase inhibitor Tazobactam; assay type: functional

Row | Molecule | MIC (Escherichia coli [1]) | MIC (Pseudomonas aeruginosa [2]) | MIC (Pseudomonas aeruginosa [3]) | MIC (Escherichia coli [4]) | MIC (Escherichia coli [5]) | MIC (Pseudomonas aeruginosa [6]) | MIC (Pseudomonas aeruginosa [7]) | MIC (Pseudomonas aeruginosa [8]) | MIC (Pseudomonas aeruginosa [9]) | MIC (Pseudomonas aeruginosa [10]) | MIC (Pseudomonas aeruginosa [11]) | MIC (Pseudomonas aeruginosa [12])
1 | NCC[C@H](O)C(=O)N[C@@H]1C[C@H](N)[C@@H](O[C@H]2O[C@H](CN)[C@@H](O)[C@H](O)[C@H]2O)[C@H](O)[C@H]1O[C@H]1O[C@H](CO)[C@@H](O)[C@H](N)[C@H]1O [AMIKACIN] | 32 µg/mL (≈ 54.6 µM) | 2 µg/mL (≈ 3.42 µM) | ≥ 32 µg/mL | 16 µg/mL (≈ 27.3 µM) | 1 µg/mL (≈ 1.71 µM) | 128 µg/mL (≈ 219 µM) | 128 µg/mL (≈ 219 µM) | 128 µg/mL (≈ 219 µM) |  |  |  | 
2 | NCC[C@H](O)C(=O)N[C@@H]1C[C@H](N)[C@@H](O[C@H]2O[C@H](CN)CC[C@H]2N)[C@H](O)[C@H]1O[C@H]1O[C@H](CO)[C@@H](O)[C@H](N)[C@H]1O [ARBEKACIN] | 4 µg/mL (≈ 7.24 µM) | < 0.5 µg/mL |  | 4 µg/mL (≈ 7.24 µM) | 2 µg/mL (≈ 3.62 µM) | 2 µg/mL (≈ 3.62 µM) | 8 µg/mL (≈ 14.5 µM) | 16 µg/mL (≈ 29 µM) |  |  |  | 
3 | C[C@H]1[C@H](NC(=O)/C(=N\OC(C)(C)C(=O)O)c2csc(N)n2)C(=O)N1S(=O)(=O)O [AZTREONAM] |  | 2 µg/mL (≈ 4.59 µM) |  |  |  | 128 µg/mL (≈ 294 µM) | 64 µg/mL (≈ 147 µM) | 64 µg/mL (≈ 147 µM) |  |  |  | 
4 | CC(C)(O/N=C(\C(=O)N[C@@H]1C(=O)N2C(C(=O)[O-])=C(C[n+]3ccccc3)CS[C@H]12)c1csc(N)n1)C(=O)O [CEFTAZIDIME] |  | < 1 µg/mL |  |  |  | 512 µg/mL (≈ 937 µM) | 512 µg/mL (≈ 937 µM) | 512 µg/mL (≈ 937 µM) |  |  |  | 
5 | NC[C@@H]1CC[C@@H](N)[C@@H](O[C@H]2[C@H](O)[C@@H](O[C@H]3O[C@H](CO)[C@@H](O)[C@H](N)[C@H]3O)[C@H](N)C[C@@H]2N)O1 [DIBEKACIN] | 32 µg/mL (≈ 70.9 µM) |  |  | 16 µg/mL (≈ 35.4 µM) | 1 µg/mL (≈ 2.21 µM) |  | > 128 µg/mL | > 128 µg/mL |  |  |  | 
6 | NC[C@@H]1O[C@H](O[C@H]2[C@@H](O)[C@H](O[C@@H]3[C@@H](O)[C@H](N)C[C@H](N)[C@H]3O[C@H]3O[C@H](CN)[C@@H](O)[C@H](O)[C@H]3N)O[C@@H]2CO)[C@H](N)[C@@H](O)[C@@H]1O [FRAMYCETIN] | 4 µg/mL (≈ 6.51 µM) |  |  | 4 µg/mL (≈ 6.51 µM) | 2 µg/mL (≈ 3.25 µM) |  | 8 µg/mL (≈ 13 µM) | 8 µg/mL (≈ 13 µM) |  |  |  | 
7 | C[C@@H](O)[C@H]1C(=O)N2C(C(=O)O)=C(SCCNC=N)C[C@H]12 [IMIPENEM ANHYDROUS] |  | 4 µg/mL (≈ 13.4 µM) |  |  |  | 128 µg/mL (≈ 428 µM) | 128 µg/mL (≈ 428 µM) | 128 µg/mL (≈ 428 µM) |  |  |  | 
8 | CN[C@@H]1[C@@H](O)C(O[C@@H]2[C@@H](O)[C@H](OC3O[C@H](CN)[C@@H](O)[C@H](O)[C@H]3O)[C@@H](N)C[C@H]2NC(=O)[C@@H](O)CN)OC[C@]1(C)O (some centres undefined) [ISOPAMICIN] | 16 µg/mL (≈ 28.1 µM) |  |  | 4 µg/mL (≈ 7.02 µM) | 1 µg/mL (≈ 1.76 µM) |  | > 128 µg/mL | > 128 µg/mL |  |  |  | 
9 | NC[C@H]1O[C@H](O[C@H]2[C@H](O)[C@@H](O[C@H]3O[C@H](CO)[C@@H](O)[C@H](N)[C@H]3O)[C@H](N)C[C@@H]2N)[C@H](O)[C@@H](O)[C@@H]1O [KANAMYCIN] | 128 µg/mL (≈ 264 µM) |  |  | 64 µg/mL (≈ 132 µM) | 2 µg/mL (≈ 4.13 µM) |  | > 128 µg/mL | > 128 µg/mL |  |  |  | 
10 | C[C@@H](O)[C@H]1C(=O)N2C(C(=O)O)=C(S[C@@H]3CN[C@H](C(=O)N(C)C)C3)[C@H](C)[C@H]12 [MEROPENEM] |  | 1 µg/mL (≈ 2.61 µM) | ≥ 16 µg/mL |  |  | 512 µg/mL (≈ 1340 µM) | > 512 µg/mL | > 512 µg/mL |  |  |  | 
11 | CCN[C@@H]1C[C@H](N)[C@@H](O[C@H]2OC(CN)=CC[C@H]2N)[C@H](O)[C@H]1O[C@H]1OC[C@](C)(O)[C@H](NC)[C@H]1O [NETILMICIN] | 8 µg/mL (≈ 16.8 µM) |  |  | 8 µg/mL (≈ 16.8 µM) | 0.5 µg/mL (≈ 1.05 µM) |  | > 128 µg/mL | > 128 µg/mL |  |  |  | 
12 | CC1COc2c(N3CCN(C)CC3)c(F)cc3c(=O)c(C(=O)O)cn1c23 (centres undefined) [OFLOXACIN] |  | < 0.5 µg/mL | ≥ 4 µg/mL |  |  |  | > 128 µg/mL | > 128 µg/mL |  |  |  | 
13 | CCN1CCN(C(=O)N[C@@H](C(=O)N[C@@H]2C(=O)N3[C@@H]2SC(C)(C)[C@@H]3C(=O)O)c2ccccc2)C(=O)C1=O [PIPERACILLIN] |  | < 4 µg/mL |  |  |  | 256 µg/mL (≈ 495 µM) | 256 µg/mL (≈ 495 µM) | 256 µg/mL (≈ 495 µM) |  |  |  | 
14 | CN[C@@H]1[C@@H](O)[C@@H](O[C@@H]2[C@@H](O)[C@H](O[C@H]3OC(CN)=CC[C@H]3N)[C@@H](N)C[C@H]2N)OC[C@]1(C)O [SISOMICIN] | 2 µg/mL (≈ 4.47 µM) |  |  | 1 µg/mL (≈ 2.23 µM) | 0.5 µg/mL (≈ 1.12 µM) |  | 32 µg/mL (≈ 71.5 µM) | 32 µg/mL (≈ 71.5 µM) |  |  |  | 
15 | C[C@]1(Cn2ccnn2)[C@H](C(=O)O)N2C(=O)C[C@H]2S1(=O)=O [TAZOBACTAM] |  |  |  |  |  |  |  |  | 256 µg/mL | 4 µg/mL | 256 µg/mL | 256 µg/mL
16 | NC[C@H]1O[C@H](O[C@H]2[C@H](O)[C@@H](O[C@H]3O[C@H](CO)[C@@H](O)[C@H](N)[C@H]3O)[C@H](N)C[C@@H]2N)[C@H](N)C[C@@H]1O [TOBRAMYCIN] | 4 µg/mL (≈ 8.56 µM) |  |  | 4 µg/mL (≈ 8.56 µM) | 0.125 µg/mL (≈ 0.267 µM) |  | 32 µg/mL (≈ 68.4 µM) | 32 µg/mL (≈ 68.4 µM) |  |  |  | 
17 | GENTAMICIN | 1 µg/mL | < 1 µg/mL |  | 1 µg/mL |  | 16 µg/mL | 4 µg/mL | 2 µg/mL |  |  |  | 
18 | POLYMYXIN B |  | 2 µg/mL |  |  |  | 2 µg/mL | 4 µg/mL | 4 µg/mL |  |  |  | 
